Sampled rows, rich in hits. Any-hit rate of the full collection: about 2.7%.
Yeast growth inh: chemicals that inhibit yeast BB579 growth in restrictive medium (lifespan-shortening candidates); 140,000 tested, 0.51% active; S. cerevisiae BB579 growth, OD615, 48 h; inhibition, % at 10 µM;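 active means inhibition above a set limit, 3 SD over the mean compound inhibition, cut at about 44% in these data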
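System: Saccharomyces cerevisiae DeaD strain BB579, replicative lifespan model yeast. Buffer or medium: restrictive glucose-based CSMM-D medium. Doses: one dose, 10 µM compound with 0.25% DMSO. Timing: 4 h preincubation and 48 h exposure at 30 °C. Detection: turbidity as optical density at 615 nm. Benchmarks: amphotericin B 10 µg/mL, positive.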
RAM network inh: blocks the yeast RAM network; inhibition, % at 50 µM; S. cerevisiae dse1pr::URA3 reporter, 5-FOA growth OD615, 2 d; analog-sensitive cbk1-as2 kinase mutant strain; 190,000 tested, 1.8% active;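 active means inhibition above a set limit, 3 SD over mean compound inhibition, cut at about 8.4% in these data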;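 further: 0% = DMSO-only wells with no growth and 100% = 10 µM 1-NA-PP1 full growth; inhibition rescues growth on 5-FOA so higher OD means more RAM inhibition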
SDO1 yeast rescue: restores growth of sdo1-depleted yeast; S. cerevisiae sdo1-depleted JHY4D growth rescue, OD600 30 h; stronger effect = higher value; pdr5 snq2 efflux-pump mutant strain; z-score at 10 µM; 140,000 tested, 0.21% active; AID 817;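 active means z-score above 3 at both the 24 hr and the 30 hr optical density reads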;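 further: z-score against mean and SD of all compound wells on the same plate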
Yeast lifespan up: extends the lifespan of yeast; AID 775; inhibition of the nicotinamide effect, % at 10 µM; 130,000 tested, 0.68% active; S. cerevisiae growth with nicotinamide, OD615; deaD strain in restrictive glucose medium;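 active means inhibition above a set limit, placed 3 SD over the median of all compounds, cut at about 26% in these data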;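 further: 0% = nicotinamide-treated wells and 100% = cells grown without nicotinamide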
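Assay system: engineered S. cerevisiae DeaD replicative-lifespan strain, galactose-grown log-phase cells; Buffer or medium: CSMM-D glucose medium, restrictive; Probe or stimulus: nicotinamide 1.5 mM; Compound: single dose 10 µM compound, 0.25% DMSO; Schedule: 4 h preincubation then 48 h treatment at 30 °C; Technique: OD615 measurement.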
* marks the source's active call; other numbers are inactive results; nt = no result given.

SMILES	Yeast growth inh	RAM network inh	SDO1 yeast rescue	Yeast lifespan up
CC1CC(CC(C)C(=O)NC(=S)Nc2ccc(S(N)(=O)=O)cc2)C(=O)O1 (stereo not drawn)	nt	0	nt	nt
Cc1cc(Oc2ccc3ccccc3c2)nc(SCC(=O)c2ccccc2)n1	-36	11*	-0.66	5
COCCNC(=S)N/N=C/c1ccc(OCc2ccc(C(=O)OC)cc2)c(OC)c1	-71	10*	0.24	10
COc1ccc(CC(=O)n2nc(-c3ccccc3)nc2NCc2ccco2)cc1	-3	10*	-1.6	-14
CCn1c(SCC(N)=O)nnc1-c1ccco1	-17	-1	0.56	-7
O=C(NCCN1C(=O)S/C(=C\c2ccc(F)cc2)C1=O)c1cccc(S(=O)(=O)N2CCOCC2)c1	-21	3	-0.83	2
COCCCNC(=S)NCCNc1nc2c(C)c(C)ccc2cc1C#N	nt	9.6*	nt	nt
COc1cc(C(=O)NNC(=O)c2ccc(NC(=O)C(C)(C)C)cc2)cc(OC)c1OC	nt	1	nt	nt
Cc1ccc(SCc2nc(-c3ccccc3)no2)cc1	-15	2	-0.61	-10
CC1(C)CC(=O)C2=C(C1)OC(N)=C(C#N)C2c1cccs1 (stereo not drawn)	nt	2	nt	nt
O=C(Nc1ccccc1)c1cccc(S(=O)(=O)Oc2ccc([N+](=O)[O-])cc2)c1	-23	10*	-0.83	-5
Cc1ccc(Nc2ncc3c(n2)CC(C)(C)CC3=O)cc1	nt	-1	nt	nt
C=CCn1c(C)cc(C(=O)CSc2nnc(-c3cccc(S(=O)(=O)N(CC)CC)c3)o2)c1C	-32	11*	-0.26	-12
CC(=O)NC(Cc1ccccc1)C(=O)OCC(=O)c1ccc(Cl)cc1 (stereo not drawn)	-52	0	-0.27	3
Cn1ccs/c1=N\C(=O)Nc1ccccc1	nt	3	nt	nt
Cc1cc(O)c(C=Nc2cccc(Cl)c2)c(=O)o1	-12	-1	1.4	-11
O=c1c2ccccc2nc(-c2ccc(Cl)c(Cl)c2)n1O	-17	0	1.2	76*
COc1ccc(OC)c(NC(=O)CN(Cc2ccccc2)S(C)(=O)=O)c1	nt	2	nt	nt
CC(C)c1cc[n+](-c2nc([O-])sc2C=O)cc1	-18	0	0.44	31*
CCOC(=O)c1c(-c2ccc(C)o2)csc1NC(=O)CN1CCCCC1	nt	0	nt	nt
COc1ccc(S(=O)(=O)Nc2ccc(S(=O)(=O)Nc3ccc(F)cc3)cc2)cc1C	-8	9.6*	1.2	nt
COC(=O)C1SCC2C(=O)N(Cc3ccccc3)CC(=O)N21 (stereo not drawn)	nt	3	nt	nt
COc1ccc(Br)cc1C(=O)Nc1nnn(C)n1	-11	0	-0.32	-6
O=C(OCC#CCSc1nnc(-c2ccc(Br)cc2)o1)c1ccco1	-38	10*	-0.69	5
CCOC(=O)CS(=O)(=O)c1nc(-c2ccc(F)cc2)cc(C(F)(F)F)n1	-44	-1	-1.5	67*
SMILES	Yeast growth inh	RAM network inh	SDO1 yeast rescue	Yeast lifespan up
COc1ccc(N(CC(=O)Nc2cccc(N(C)S(C)(=O)=O)c2)S(=O)(=O)c2ccc(C)cc2)cc1	nt	8	nt	nt
C=C(C)COc1ccc(-c2[nH]ncc2-c2ccc(Br)cc2)c(O)c1	69*	7	-2.4	-7
Cc1ccc(C2C(C#N)=C(N)N(c3cccnc3)C3=C2C(=O)CCC3)c(C)c1 (stereo not drawn)	nt	0	nt	nt
O=C(NCc1ccccc1Cl)C1CCN(C(=O)c2sccc2-n2cccc2)CC1	-29	8.9*	0.39	-1
CC(=O)c1cccc(CN2CCCC(CCC(=O)NCc3ccc(F)c(F)c3)C2)c1 (stereo not drawn)	nt	1	nt	nt
COn1c(SC2CCCCC2)nc2ccccc2c1=O	-21	0	-0.85	46*
CS(=O)(=O)N1CCC(C(=O)Nc2cccc(C(F)(F)F)c2)CC1	-8	-1	-0.49	-5
O=C(NCc1ccccc1)C1=C[C@H](C2CC2)C[C@H](OCCCCO)O1	nt	0	nt	nt
Cc1cc(NC(=O)C2CC2)ncc1NC(=O)C12CC3CC(CC(C3)C1)C2	-31	0	-2.3	29*
COc1ccc(-n2c(Cc3cccn3C)nnc2SCC(=O)Nc2ccccc2)cc1	3	9.8*	-0.21	-7
COc1ccccc1NC(=O)N(Cc1ccc2c(c1)OCO2)Cc1nc2ccccc2c(=O)[nH]1	-58	8	-0.45	-9
O=C1CN(Cc2cc(=O)oc3cc4c(cc23)CCC4)CCN1	nt	0	nt	nt
O=C(COc1ccccc1-c1ccccc1)N/N=C/c1ccccn1	nt	11*	nt	nt
C=C(C)COc1ccc(-c2n[nH]c(C)c2-c2ccc(Br)cc2)c(O)c1	-31	10*	-2	-15
CCOC(=O)C1CCN(S(=O)(=O)c2ccc(-c3nc4ccccc4s3)s2)CC1	-34	8.4*	-0.22	2
CCOc1ccc(OCC)c(NC(=O)CN2CCN(c3cc(C)ccc3C)CC2)c1	-29	8.7*	-0.49	-2
CCOc1ccc(-c2[nH]ncc2Oc2ccccc2OC)c(O)c1	-16	1	-2	-12
COc1cc(/C=C/C(=O)OCC(=O)NCCC2=CCCCC2)ccc1O	nt	1	nt	nt
Cc1cccc(C)c1NC(=O)c1sccc1SCc1cccc(C(F)(F)F)c1	-22	11*	-0.65	-1
COC(=O)C1C(c2ccccc2)C(C(=O)OCc2ccco2)C1c1ccccc1 (stereo not drawn)	-47	8.5*	-1.8	nt
COc1cccc(C(=O)N(Cc2nc(-c3cccc(C)c3)no2)C(C)C)c1OC	-49	2	-1.2	4
O=C(COc1ccc([N+](=O)[O-])cc1)NC(C(=O)O)C(O)c1cccc([N+](=O)[O-])c1 (stereo not drawn)	nt	2	nt	nt
CCc1nc2c(c(=O)c3ccccc3n2C)c(=O)n1C1CCCCCC1	-36	3	-1.2	28*
Cc1c(NC(=O)C(=O)/C=C(/O)c2ccccc2)c(=O)n(-c2ccccc2)n1C	-18	0	0.95	67*
FC(F)(F)c1nnc(-c2ccccc2)nc1Sc1ccccc1	-71	8	-1.4	10
SMILES	Yeast growth inh	RAM network inh	SDO1 yeast rescue	Yeast lifespan up
NC(=O)COC(=O)c1ccc(Cl)c(S(=O)(=O)N(Cc2ccccc2)c2ccc(Cl)cc2)c1	-51	7	-1.5	-2
O=C(NCCO)/C(=C\c1ccc([N+](=O)[O-])o1)NC(=O)c1ccccc1	nt	0	nt	nt
COC(=O)c1ccc(OC(=O)CCN2c3ccccc3Sc3ccccc32)cc1	-19	11*	0.52	5
Cc1sc2ncn(C(C)C(=O)OC3CCCCC3)c(=O)c2c1C (stereo not drawn)	-40	0	0	27*
COc1ccc(C)cc1S(=O)(=O)N(CC(=O)N1CCOCC1)Cc1ccccc1	-22	0	-0.2	-5
O=C(/C=C/c1cccc(Cl)c1)Nc1ncccn1	-22	-2	0.27	-8
COc1ccc(-c2cc(C(F)(F)F)nc(SCCC(=O)N3CCCC3)n2)cc1	-30	8.8*	-0.75	nt
O=c1cc(-c2c(F)c(F)c(F)c(F)c2F)oc2ccccc12	6	2	-0.28	-14
O=C(OCC#CCSc1nnc(-c2ccccc2)o1)c1cccs1	-28	3	-0.62	-5
CCOC(=O)c1cc(CC)sc1/N=C/C1=C(O)CCCC1=O	3	0	-0.18	-2
O=C(/C=C/c1cccc([N+](=O)[O-])c1)c1cccs1	-10	3	-1.2	28*
CCCCc1ccc(NS(=O)(=O)c2cccs2)cc1	58*	-1	-2.8	-22
